Most compounds without a hit are left out; they make up all but 2% or so of the library.
RAD52 anneal inh = RAD52 (human) annealing inhibition | recombinant RAD52 DNA annealing, FRET fluorescence | inhibition, % at 18.7 µM | hit rate 0.46% among 360,000 | AID 651710;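 active = every replicate showing at least 50% inhibition; inconclusive = mean inhibition at least 50% but not in every replicate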
PglD DTNB = PglD (C. jejuni) enzyme inhibition | purified PglD enzyme, DTNB colorimetric CoA detection | inhibition, % at 12.5 µM | hit rate 0.098% among 360,000; in the data active = inhibition above about 16%, passing the limit was not always enough; inconclusive = no clear call, values can overlap the other calls
RAD54 branch = blocks human RAD54 Holliday junction branch migration; Q92698; FAM/BHQ fluorescence; inhibition, % at 10.4 µM; hit rate 0.14% among 360,000; AID 602329;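 active = mean normalized replicate activity at least 40 and at least half of replicates scoring 40 or more; inconclusive = only one of the two criteria met; inactive = mean below 40 and under half of replicates reaching 40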;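 also: 0% = median of neutral control wells and 100% = median of positive control wells; inhibitors cause a drop in the FAM fluorescence signal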
Target sequence (Q92698 whole entry, looked up): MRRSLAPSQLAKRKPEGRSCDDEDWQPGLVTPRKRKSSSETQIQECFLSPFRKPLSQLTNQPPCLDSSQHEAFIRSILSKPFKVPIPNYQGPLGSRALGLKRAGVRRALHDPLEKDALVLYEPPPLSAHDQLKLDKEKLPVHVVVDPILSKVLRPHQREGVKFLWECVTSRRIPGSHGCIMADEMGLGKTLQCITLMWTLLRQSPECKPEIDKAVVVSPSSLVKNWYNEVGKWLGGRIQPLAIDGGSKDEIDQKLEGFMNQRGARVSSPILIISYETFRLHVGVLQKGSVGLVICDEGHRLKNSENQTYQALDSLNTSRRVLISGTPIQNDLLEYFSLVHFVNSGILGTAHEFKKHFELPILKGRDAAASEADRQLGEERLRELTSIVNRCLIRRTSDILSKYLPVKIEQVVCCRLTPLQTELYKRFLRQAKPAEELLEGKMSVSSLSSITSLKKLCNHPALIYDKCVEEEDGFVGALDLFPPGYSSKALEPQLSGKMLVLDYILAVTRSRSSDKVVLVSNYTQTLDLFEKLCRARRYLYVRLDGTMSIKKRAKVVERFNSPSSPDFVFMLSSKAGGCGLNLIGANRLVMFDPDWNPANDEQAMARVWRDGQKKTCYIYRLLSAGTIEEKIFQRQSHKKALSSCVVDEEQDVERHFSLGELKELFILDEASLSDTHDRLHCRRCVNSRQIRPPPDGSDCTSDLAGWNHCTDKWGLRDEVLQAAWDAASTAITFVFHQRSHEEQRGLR
Xi reactivation = activators of X-chromosome reactivation in mouse fibroblasts; hit rate 0.055% among 360,000; AID 743238; XiGFP mouse fibroblasts, % GFP-positive cells imaging, 3 d; cells co-treated with 5-aza-dC sensitizer; scaled so ellipticine positive control = 100%; activation, % at 7.58 µM;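 active = mean normalized replicate activation at least 10% and every replicate at or above 10%; inconclusive = only one of the two criteria met; inactive = mean below 10% and not all replicates reach 10%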;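 also: 0% = median of on-plate neutral control wells and 100% = ellipticine 6 µM median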
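System: 68-5-11 XiGFP fibroblast line; Timing: 3 days compound exposure; Compound dosing: one concentration, pinned; Benchmarks: positive control ellipticine, 6 µM final; Buffer or medium: DMEM containing 5-aza-dC.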
E-sel inducer = E-selectin induction on HUVECs; activation, % at 7.58 µM; P16581; hit rate 0.37% among 260,000; AID 686992; HUVEC E-selectin immunofluorescence imaging; normalized: neutral wells 0, TNF-alpha wells 100;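 active = mean E-selectin-positive cell signal at least 10% of the positive control, reached in at least 60% of replicates, without over 20% cell loss; inconclusive = no rule given, readout overlaps actives, possibly toxicity-flagged; inactive = the rest, including those meeting only one limit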
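Assay system: HUVEC, human umbilical vein endothelial cells / Amount: 3,000 HUVEC/well / Controls: TNF-alpha positive control, DMSO neutral control / Compound dosing: single concentration / Medium: EGM-2 over gelatin coat / Evaluation: percent E-selectin-positive cells / Signal: immunofluorescence imaging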
rRNA inh HTS = inhibitors of bacterial rRNA selective over humanized ribosomes; E. coli WT GFP vs humanized-ribosome RFP mutants, fluorescence, 24 h; stronger effect = lower value; DMSO median 0, no signal -100; GFP signal change (wild-type ribosome), % (no concentration beside the values); hit rate 1.6% among 350,000; AID 720706;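 active = significant combined selectivity score with lowered wild-type GFP, culture density cut under 30%, mutant RFP and density less affected; inactive = any of these conditions unmet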
Rad54 DNA ctr = binds DNA, flagging false Rad54 inhibitor hits; shares compounds with RAD54 branch; hit rate 8% among 460; AC50, µM (top dose mostly 35 µM), without a hit: top-dose activity change, negative = DNA binding; Acridine orange-DNA displacement, fluorescence polarization, 20 min;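 active = signal drop giving an AC50 within twice the top valid tested concentration of each sample, actives reach about 35 µM in these data; inactive = activity opposite to expected, plus the rest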;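 also: polarization loss reports compound binding to salmon sperm DNA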
PglD inh SP = PglD (C. jejuni) inhibition confirmation | Purified C. jejuni PglD, DTNB absorbance 412 nm | inhibition, % at 20 µM | shares compounds with PglD DTNB | 320 tested, under 10 active | AID 743156;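 active = mean inhibition across replicates of at least 20% with every single replicate also at 20% or more; inconclusive = mean inhibition at least 20% but some replicate falls below 20%; inactive = mean inhibition under 20% and not all replicates reach it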;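 also: initial rate of CoA release by acetyl transfer from AcCoA to the UDP-4-amino sugar; 0% = median of neutral control wells and 100% = median of positive control wells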
RAD52 DNA ctr = binds DNA, flagging false RAD52 inhibitor hits; AID 652128; Salmon sperm DNA/acridine orange FP displacement, DNA binding; shares compounds with RAD52 anneal inh; AC50, µM; hit rate 8% among 1,000;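 active = fitted half-maximal concentration for signal loss at or below twice the highest dose tested, in every separate run, actives reach about 64 µM in these data; inconclusive = runs disagree, or flat partial signal loss, or poor fit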
* hit, by the source's call.

What do the screens show for `O=C(NCc1ccccn1)c1ccc(COc2ccc(Cl)cc2)o1`?
PglD DTNB: 1; RAD54 branch: 3

How did COc1ccccc1C1OCC(C)([N+](=O)[O-])CO1 (stereo unspecified) do in these assays?
RAD52 anneal inh: -6; PglD DTNB: 6; RAD54 branch: 1; Xi reactivation: 0; E-sel inducer: 0; rRNA inh HTS: 7

What do the screens show for `O=C(NNc1nc2ccccc2s1)Nc1ccc(F)cc1`?
RAD52 anneal inh: -12; Xi reactivation: 0; rRNA inh HTS: -24

How did CCN1CCN(c2ccc(Nc3ccnc4ccccc34)cc2)CC1 do in these assays?
RAD52 anneal inh: 95*; PglD DTNB: -1; RAD54 branch: 78*; Xi reactivation: 0; E-sel inducer: 1; Rad54 DNA ctr: -12%; RAD52 DNA ctr: inactive

Results for Cc1nc2ccc(Cl)cc2c(-c2ccccc2)c1C(=O)N(C)C ?
RAD52 anneal inh: 13; PglD DTNB: 6; RAD54 branch: -21; Xi reactivation: 0; rRNA inh HTS: -7

How did CCN1[C@@H]2c3ccc(-c4ccccc4F)c(=O)n3C[C@H]1[C@H](CO)[C@H]2C(=O)NCCOC do in these assays?
RAD52 anneal inh: -11; PglD DTNB: 2; RAD54 branch: -9; Xi reactivation: 0; E-sel inducer: 0; rRNA inh HTS: 4

How did CO[C@H](CN(C)Cc1cc(F)ccc1F)[C@H](C)CN([C@H](C)CO)S(=O)(=O)c1ccc(Cl)cc1 do in these assays?
RAD52 anneal inh: 8; PglD DTNB: -3; RAD54 branch: -5; Xi reactivation: 0; E-sel inducer: 0; rRNA inh HTS: -6

How did COC(=O)[C@]12C[C@H](CC(=O)NCc3cccs3)C(=O)N(Cc3ccc4c(c3)OCO4)C1=C[C@H](C(C)(C)C)O[C@@H]2C do in these assays?
RAD52 anneal inh: -6; Xi reactivation: 0; E-sel inducer: 0; rRNA inh HTS: 16

How did Cc1cc(C)cc(OCC(O)CN2CCC(CN3C(=O)c4cccc5cccc(c45)C3=O)CC2)c1 (stereo unspecified) do in these assays?
RAD52 anneal inh: 95*; PglD DTNB: -3; RAD54 branch: 66*; Xi reactivation: 0; E-sel inducer: 0; rRNA inh HTS: -55; Rad54 DNA ctr: -15%; RAD52 DNA ctr: inactive

What do the screens show for `C/C=C/c1ccc([C@H]2[C@@H](CO)N(C(=O)C3CC3)C23CN(C(=O)NC(C)C)C3)cc1`?
RAD52 anneal inh: 2; Xi reactivation: 0; E-sel inducer: 0; rRNA inh HTS: 1

How did c1c[nH]c(CN2CCN(Cc3ncc[nH]3)CC2)n1 do in these assays?
RAD52 anneal inh: 56*; PglD DTNB: 3; RAD54 branch: inconclusive; Xi reactivation: 0; E-sel inducer: 1; Rad54 DNA ctr: -11%; RAD52 DNA ctr: inactive

How did CN1CCN(c2nc(-c3cccs3)nc3ccccc23)CC1 do in these assays?
RAD52 anneal inh: 8; PglD DTNB: 0; RAD54 branch: 71*; Xi reactivation: 0; rRNA inh HTS: -16; Rad54 DNA ctr: -10%

Results for CCN1CCN(CCCNC(=O)c2cc3c(=O)[nH]c4ccccc4c3s2)CC1 ?
PglD DTNB: -3; RAD54 branch: 52*; Rad54 DNA ctr: -17%

What do the screens show for `CCOC(=O)c1nnc(-c2ccccc2)o1`?
PglD DTNB: -3; RAD54 branch: -12; E-sel inducer: 0

What do the screens show for `O=C(Nc1ccc(S(=O)(=O)Nc2cnc3ccccc3n2)cc1)c1ccc(Cl)cc1Cl`?
RAD52 anneal inh: -25; PglD DTNB: 10; RAD54 branch: -3; Xi reactivation: 0; E-sel inducer: 1; rRNA inh HTS: 12

Results for CCCN(CCC)CCCNC(=S)Nc1ccc2nc(N3CCCC3)cc(C)c2c1 ?
RAD52 anneal inh: 92*; PglD DTNB: 3; RAD54 branch: 99*; Xi reactivation: 0; E-sel inducer: 1; Rad54 DNA ctr: -1%; RAD52 DNA ctr: inactive

What do the screens show for `COCC#Cc1cnc2c(c1)C(=O)N([C@@H](C)CO)C[C@H](C)[C@H](CN(C)C(=O)Nc1ccccc1F)O2`?
RAD52 anneal inh: -4; PglD DTNB: 1; RAD54 branch: 10; Xi reactivation: 0; E-sel inducer: 0; rRNA inh HTS: 0

How did CC1CCN(C2=C(NS(=O)(=O)c3ccc(Cl)cc3)C(=O)c3ccccc3C2=O)CC1 do in these assays?
RAD52 anneal inh: -3; PglD DTNB: -4; RAD54 branch: -9; Xi reactivation: 0; E-sel inducer: 4; rRNA inh HTS: 9

Results for c1ccc2c(c1)oc1c(Nc3ccc(CN4CCOCC4)cc3)ncnc12 ?
PglD DTNB: 20*; RAD54 branch: 54*; Rad54 DNA ctr: -23%; PglD inh SP: 1

What do the screens show for `CCCCN(CC)CCNC(=O)c1cc2c(=O)[nH]c3ccc(C)cc3c2s1`?
RAD52 anneal inh: 22; PglD DTNB: 3; RAD54 branch: inconclusive; Xi reactivation: 0; E-sel inducer: 0; rRNA inh HTS: -9; Rad54 DNA ctr: -20%

Results for Nc1c(C(=O)NCCN2CCOCC2)c2nc3ccccc3nc2n1-c1ccc2c(c1)OCO2 ?
PglD DTNB: -3; RAD54 branch: inconclusive; Rad54 DNA ctr: 11%

How did Cc1nc2ccccc2c2oc(C(=O)NCCN3CCN(C)CC3)cc12 do in these assays?
RAD52 anneal inh: 20; PglD DTNB: 1; RAD54 branch: inconclusive; Xi reactivation: 0; rRNA inh HTS: 4; Rad54 DNA ctr: -13%

What do the screens show for `N=c1n(CCN2CCCCC2)c2ccccc2n1CC(=O)c1cccc([N+](=O)[O-])c1`?
RAD52 anneal inh: 75*; PglD DTNB: 1; RAD54 branch: 87*; Xi reactivation: 0; E-sel inducer: 0; rRNA inh HTS: -16; Rad54 DNA ctr: -10%; RAD52 DNA ctr: inactive

How did CN1CCN(CC(=O)Nc2nc(-c3c[nH]c4ccccc34)cs2)CC1 do in these assays?
RAD52 anneal inh: 96*; PglD DTNB: 1; RAD54 branch: 93*; Xi reactivation: 0; E-sel inducer: 3; rRNA inh HTS: -2; Rad54 DNA ctr: -8%; RAD52 DNA ctr: inactive

Results for CCCC(=O)Nc1ccc2c(c1)C(=O)N(C)C[C@@H](OC)[C@@H](C)CN(C(C)=O)[C@@H](C)CO2 ?
RAD52 anneal inh: -4; PglD DTNB: 0; RAD54 branch: 4; Xi reactivation: 0; E-sel inducer: 1; rRNA inh HTS: 1

What do the screens show for `CC(C)NC(=O)Nc1ccc2c(c1)CC(=O)N([C@H](C)CO)C[C@H](C)[C@H](CN(C)C(=O)Nc1ccc3c(c1)OCO3)O2`?
RAD52 anneal inh: -3; PglD DTNB: -1; RAD54 branch: 5; Xi reactivation: 0; E-sel inducer: 0; rRNA inh HTS: 4

Results for CCOc1ccc2nc(C)cc(Nc3ccc4c(c3)OCCO4)c2c1 ?
PglD DTNB: -1; RAD54 branch: 58*; Rad54 DNA ctr: -11%

Bioassay records (PubChem BioAssay)
